{"data": "Results from different studies", "target": "Hormonally up-regulated neu tumor-associated kinase (HUNK, Homo sapiens, UniProt P57058)", "One construct used (P57058 1-714)": "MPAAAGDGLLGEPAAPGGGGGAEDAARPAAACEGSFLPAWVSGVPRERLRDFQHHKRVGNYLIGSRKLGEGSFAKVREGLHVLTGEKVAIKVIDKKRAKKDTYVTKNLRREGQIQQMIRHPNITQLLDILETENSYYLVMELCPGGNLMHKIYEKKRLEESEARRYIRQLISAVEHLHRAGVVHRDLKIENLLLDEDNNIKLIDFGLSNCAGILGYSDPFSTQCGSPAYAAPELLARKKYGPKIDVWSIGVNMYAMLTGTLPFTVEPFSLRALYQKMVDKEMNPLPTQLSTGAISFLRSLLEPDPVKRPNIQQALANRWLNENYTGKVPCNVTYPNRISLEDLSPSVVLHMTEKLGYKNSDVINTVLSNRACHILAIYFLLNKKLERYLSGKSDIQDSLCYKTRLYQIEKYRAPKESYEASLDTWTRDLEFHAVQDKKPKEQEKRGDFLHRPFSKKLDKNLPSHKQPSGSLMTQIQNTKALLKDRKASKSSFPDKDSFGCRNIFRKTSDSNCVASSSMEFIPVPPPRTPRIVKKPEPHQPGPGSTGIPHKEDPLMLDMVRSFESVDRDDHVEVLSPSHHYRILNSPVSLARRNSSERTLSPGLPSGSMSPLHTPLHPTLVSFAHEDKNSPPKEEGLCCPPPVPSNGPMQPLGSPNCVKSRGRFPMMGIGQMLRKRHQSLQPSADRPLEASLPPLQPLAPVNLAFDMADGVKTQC", "note": "Protocols differ between the studies behind these lines."}
{"SMILES": "COc1ccnn2ncc(-c3ccnc(N(C)C)n3)c12", "read-out": "binding", "tested at": "1 µM", "remaining binding": "100%"}
{"SMILES": "O=C(O)c1cc(-c2ccc(C3CCNCC3)cc2)c2ccc(-c3ccc(C(F)(F)F)cc3)cc2c1", "read-out": "cell-free assay", "method": "competition with immobilised ligand", "tested at": "1 µM", "remaining binding": "100%"}
{"SMILES": "O=C(c1ccc(Nc2ncc(Cl)c(-c3cc4ccccc4s3)n2)cc1)N1CCC(N2CCCC2)CC1", "read-out": "binding", "method": "competition with immobilised ligand", "tested at": "1 µM", "remaining binding": "100%"}
{"SMILES": "COc1ncc2cc3ccccc3nc2c1C#N", "read-out": "cell-free assay", "method": "competition with immobilised ligand", "tested at": "5 µM", "remaining binding": "100%"}
{"SMILES": "c1cncc(-c2cccc(Nc3nccc(NC4CCCCC4)n3)c2)c1", "read-out": "binding", "method": "competition with immobilised ligand", "tested at": "10 µM", "remaining binding": "100%"}
{"SMILES": "COc1cc(-c2cn(C3CCc4ccccc4N(CC(F)(F)F)C3=O)nn2)ccc1-n1ccc(C)n1 (stereo not shown)", "read-out": "cell-free assay", "method": "competition with immobilised ligand", "tested at": "1 µM", "remaining binding": "100%"}
{"SMILES": "N[C@@H]1CCN(c2nccc(-c3cnn4ncccc34)n2)C1", "read-out": "binding", "tested at": "1 µM", "remaining binding": "100%"}
{"SMILES": "O=C(NCCCN1CCOCC1)c1ccc(Nc2ncc(Cl)c(-c3ccc(Cl)s3)n2)cc1", "read-out": "binding", "method": "competition with immobilised ligand", "tested at": "1 µM", "remaining binding": "100%"}
{"SMILES": "CN(C)c1nccc(-c2cnn3ncccc23)n1", "read-out": "binding", "tested at": "1 µM", "remaining binding": "100%"}
{"SMILES": "CN([C@@H]1CCc2c(CC(=O)O)c3ccccc3n2C1)S(=O)(=O)c1ccc(F)cc1", "read-out": "cell-free assay", "method": "competition with immobilised ligand", "tested at": "1 µM", "remaining binding": "99%"}
{"SMILES": "COc1cnc(Nc2cccc(S(N)(=O)=O)c2)nc1N1CCN(c2ccccc2)C(=O)C1", "read-out": "binding", "method": "competition with immobilised ligand", "tested at": "1 µM", "remaining binding": "100%"}
{"SMILES": "Nc1ncc2c(n1)-c1c([nH]c3ccc(C#CC4CC4)cc13)CCCC2", "read-out": "binding", "method": "competition with immobilised ligand", "tested at": "1 µM", "remaining binding": "97%"}
{"SMILES": "O=C(Nc1c[nH]nc1C(=O)NC1CCNCC1)c1cc(F)cc(F)c1", "read-out": "binding", "method": "competition with immobilised ligand", "tested at": "1 µM", "remaining binding": "100%"}
{"SMILES": "C=CC(=O)N1CCC(C(=O)NCC(=O)N2CCN(c3nc(-c4cnc(N)nc4C(F)F)nc(N4CCOCC4)n3)CC2)CC1", "read-out": "binding", "method": "competition with immobilised ligand", "tested at": "1 µM", "remaining binding": "79%"}
{"SMILES": "CNC(=O)Nc1ccc2c(c1)CC[C@@]21OC(=O)N(CC(=O)N(Cc2ccc(F)cc2)[C@@H](C)C(F)(F)F)C1=O", "read-out": "cell-free assay", "method": "competition with immobilised ligand", "tested at": "1 µM", "remaining binding": "100%"}
{"SMILES": "c1cnn2ncc(-c3ccnc(N4CCC45COC5)n3)c2c1", "read-out": "binding", "tested at": "1 µM", "remaining binding": "92%"}
{"SMILES": "NS(=O)(=O)c1cc(NC(=O)Cc2ccccc2)ccc1Oc1cccc(Cl)c1", "read-out": "cell-free assay", "method": "competition with immobilised ligand", "tested at": "1 µM", "remaining binding": "84%"}
{"SMILES": "C[C@H]1CCN(c2nccc(-c3cnn4ncccc34)n2)C1", "read-out": "binding", "tested at": "1 µM", "remaining binding": "100%"}
{"SMILES": "CCC(=O)N[C@H]1CC[C@@H](C(=O)N(C)c2ccc(-c3nc4ccccc4o3)cc2)C1", "read-out": "cell-free assay", "method": "competition with immobilised ligand", "tested at": "1 µM", "remaining binding": "100%"}
{"SMILES": "CN(CCCC(F)(F)F)c1nccc(-c2cnn3ncccc23)n1", "read-out": "binding", "tested at": "1 µM", "remaining binding": "80%"}
{"SMILES": "Cc1cnc(Nc2ccc(C(=O)N3CCC(N4CCCC4)CC3)cc2)nc1-c1cc2ccccc2s1", "read-out": "binding", "method": "competition with immobilised ligand", "tested at": "1 µM", "remaining binding": "100%"}
{"SMILES": "CC1=C(C#N)[C@@H](c2ccc3[nH]nc(C)c3c2)C(C#N)=C(c2ccc(Cl)cc2)N1", "read-out": "cell-free assay", "method": "competition with immobilised ligand", "tested at": "1 µM", "remaining binding": "81.4%"}
